Data: ChEMBL document CHEMBL4138168, “Design and synthesis of novel thiobarbituric acid derivatives targeting both wild-type and BRAF-mutated melanoma cells” (Eur J Med Chem, 2018)
Active and inactive are the calls of the source. The calls are words filed in the database; no cut-off is given here.

Columns and labels:
[1] = Cytotoxicity against human MCF10A cells assessed as cell viability at 25 uM after 48 hrs by MTT assay relative to control; format: cell-based, MCF-10A; settings: read-out: Activity
Method in brief: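 MTT viability at a single 25 μM dose, 48 h, 3,000 cells/well. MCF10A normal breast epithelial cells were kept in MEGM mammary epithelial medium; the cancer lines were in DMEM with 10% FBS, 37 °C. OD at 570 nm with 630 nm background, expressed relative to control.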

CHL-1 [2] = experiment: Induction of apoptosis in human CHL-1 cells harboring wild type BRAF assessed as increase in phosphorylated Bcl-2 level at 5 to 25 uM after 24 hrs by Western blot analysis; format: functional, cell-based
Method in brief: (§1)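 2 × 10^6 cells treated with the indicated concentrations for 24 h. Whole-cell lysates run on SDS-PAGE, transferred to PVDF, probed with antibodies against apoptosis/survival proteins, and detected by enhanced chemiluminescence.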

[3] = Selectivity ratio of cytotoxicity against human MCF10A cells to IC50 for human UACC-903 cells harboring BRAF mutant; format: toxicity, cell-based; settings: MCF10A cells versus UACC-903 cells harboring BRAF mutant
UACC-903 [4] = experiment: Induction of apoptosis in human UACC-903 cells harboring BRAF mutant assessed as apoptotic dead cells level at 5 uM after 24 hrs by AAD dye containing caspase 3/7 activity assay (reference value: 3%); format: functional
CHL-1 [5] = experiment: Induction of apoptosis in human CHL-1 cells harboring wild type BRAF assessed as decrease in Bcl-xL level at 5 to 25 uM after 24 hrs by Western blot analysis; format: functional, cell-based; method in brief: as §1
CHL-1 [6] = experiment: Induction of apoptosis in human CHL-1 cells harboring wild type BRAF assessed as […] in cleaved PARP level at 5 to 25 uM after 24 hrs by Western blot analysis; format: functional, cell-based; method in brief: as §1
UACC-903 [7] = experiment: Induction of apoptosis in human UACC-903 cells harboring BRAF mutant assessed as apoptotic cells level at 25 uM after 24 hrs by AAD dye containing caspase 3/7 activity assay (reference value: 6.88%); format: functional
UACC-903 [8] = experiment: Induction of apoptosis in human UACC-903 cells harboring BRAF mutant assessed as increase in dead cells at 25 uM after 24 hrs by Calcein-AM/ethidium bromide staining-based fluorescence assay (reference value: 3%); format: functional
[9] = Selectivity ratio of cytotoxicity against human MCF10A cells to cytotoxicity against human MCF7 cells; format: toxicity, cell-based; settings: MCF10A cells versus MCF7 cells
UACC-903 [10] = experiment: Induction of apoptosis in human UACC-903 cells harboring BRAF mutant assessed as viable cells at 25 uM after 24 hrs by Annexin V/7-AAD staining-based assay (reference value: 95.64%); format: functional; settings: UACC-903, 24 h, read-out: Activity
[11] = Selectivity ratio of cytotoxicity against human MCF10A cells to cytotoxicity against human MDA-MB-231 cells; format: toxicity, cell-based; settings: MCF10A cells versus MDA-MB-231 cells
PANC-1 = experiment: Antiproliferative activity against human PANC1 cells after 48 hrs by MTT assay; format: functional, cell-based; settings: PANC-1, 48 h
Method in brief: (§2)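 3,000 cells per well, grown at 37 °C (DMEM with 10% FBS and penicillin/streptomycin; HCT116 in McCoy's 5A). Cells exposed in triplicate to 0.5–25 μM compound for 48 h. MTT (5 mg/mL PBS stock) added for 3 h, formazan dissolved in DMSO, OD read at 570 nm minus 630 nm background. IC50 from non-linear regression of two independent experiments.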

CHL-1 [12] = experiment: Induction of apoptosis in human CHL-1 cells harboring wild type BRAF assessed as increase in dead cells at 50 uM after 24 hrs by Calcein-AM/ethidium bromide staining-based fluorescence assay (reference value: 2%); format: functional
UACC-903 [13] = experiment: Induction of apoptosis in human UACC-903 cells harboring BRAF mutant assessed as increase in dead cells at 50 uM after 24 hrs by Calcein-AM/ethidium bromide staining-based fluorescence assay (reference value: 3%); format: functional
UACC-903 [14] = experiment: Induction of apoptosis in human UACC-903 cells harboring BRAF mutant assessed as early apoptotic cells at 5 uM after 24 hrs by Annexin V/7-AAD staining-based assay (reference value: 2.68%); format: functional
UACC-903 [15] = experiment: Induction of apoptosis in human UACC-903 cells harboring BRAF mutant assessed as necrotic cells at 25 uM after 24 hrs by Annexin V/7-AAD staining-based assay (reference value: 0.12%); format: functional
UACC-903 [16] = experiment: Induction of apoptosis in human UACC-903 cells harboring BRAF mutant assessed as late apoptotic cells at 5 uM after 24 hrs by Annexin V/7-AAD staining-based assay (reference value: 1.56%); format: functional
UACC-903 [17] = experiment: Induction of apoptosis in human UACC-903 cells harboring BRAF mutant assessed as live cells level at 5 uM after 24 hrs by AAD dye containing caspase 3/7 activity assay (reference value: 90.06%); format: functional
UACC-903 [18] = experiment: Induction of apoptosis in human UACC-903 cells harboring BRAF mutant assessed as live cells level at 25 uM after 24 hrs by AAD dye containing caspase 3/7 activity assay (reference value: 90.06%); format: functional
[19] = Antiproliferative activity against human 1205 Lu cells after 48 hrs by MTT assay; format: functional, cell-based; method in brief: as §2
UACC-903 [20] = experiment: Induction of apoptosis in human UACC-903 cells harboring BRAF mutant assessed as necrotic cells at 5 uM after 24 hrs by Annexin V/7-AAD staining-based assay (reference value: 0.12%); format: functional
UACC-903 [21] = experiment: Induction of apoptosis in human UACC-903 cells harboring BRAF mutant assessed as increase in phosphorylated Bcl-2 level at 5 to 25 uM after 24 hrs by Western blot analysis; format: functional, cell-based; method in brief: as §1
WM 266-4 = experiment: Antiproliferative activity against human WM266.4 cells after 48 hrs by MTT assay; format: functional, cell-based; settings: WM 266-4, 48 h; method in brief: as §2
UACC-903 [22] = experiment: Induction of apoptosis in human UACC-903 cells harboring BRAF mutant assessed as apoptotic dead cells level at 25 uM after 24 hrs by AAD dye containing caspase 3/7 activity assay (reference value: 3%); format: functional
UACC-903 [23] = experiment: Induction of apoptosis in human UACC-903 cells harboring BRAF mutant assessed as dead cells level at 5 uM after 24 hrs by AAD dye containing caspase 3/7 activity assay (reference value: 0.06%); format: functional
[24] = Antiproliferative activity against human A375M cells after 48 hrs by MTT assay; format: functional, cell-based; method in brief: as §2
UACC-903 [25] = experiment: Induction of apoptosis in human UACC-903 cells harboring BRAF mutant assessed as apoptotic cells level at 5 uM after 24 hrs by AAD dye containing caspase 3/7 activity assay (reference value: 6.88%); format: functional
UACC-903 [26] = experiment: Induction of apoptosis in human UACC-903 cells harboring BRAF mutant assessed as late apoptotic cells at 25 uM after 24 hrs by Annexin V/7-AAD staining-based assay (reference value: 1.56%); format: functional
CHL-1 [27] = experiment: Induction of apoptosis in human CHL-1 cells harboring wild type BRAF assessed as increase in dead cells at 25 uM after 24 hrs by Calcein-AM/ethidium bromide staining-based fluorescence assay (reference value: 2%); format: functional
UACC-903 [28] = experiment: Induction of apoptosis in human UACC-903 cells harboring BRAF mutant assessed as decrease in Bcl-xL level at 5 to 25 uM after 24 hrs by Western blot analysis; format: functional, cell-based; method in brief: as §1

Compound | viability at 48 h, 25 µM [1] | Activity (CHL-1 [2]) | selectivity ratio [3] | Activity (UACC-903 [4]) | Activity (CHL-1 [5]) | Activity (CHL-1 [6]) | Activity (UACC-903 [7]) | Activity (UACC-903 [8]) | selectivity ratio [9] | viability at 25 µM (UACC-903 [10]) | selectivity ratio [11] | IC50 (PANC-1) | Activity (CHL-1 [12]) | Activity (UACC-903 [13]) | Activity (UACC-903 [14]) | Activity (UACC-903 [15]) | Activity (UACC-903 [16]) | Activity (UACC-903 [17]) | Activity (UACC-903 [18]) | IC50 [19] | other results
O=C1NC(=S)NC(=O)C1=C/C=C/c1cccs1 | 60% | Active | 3 | 3.94% | Active | Active | 38.14% | 70% | 2 | 25.8% | 2 | 19.1 µM | 98% | 85% | 5.12% | 3.42% | 3.14% | 90.28% | 17.4% | 12.4 µM | Activity (UACC-903 [20]): 0.4%; Activity (UACC-903 [21]): Active; IC50 (WM 266-4): 7.9 µM; Activity (UACC-903 [22]): 43.88%; Activity (UACC-903 [23]): 0.32%; IC50 [24]: 10.6 µM; Activity (UACC-903 [25]): 5.46%; Activity (UACC-903 [26]): 40.54%; Activity (CHL-1 [27]): 65%; Activity (UACC-903 [28]): Active
O=C1NC(=S)N(c2ccccc2)C(=O)/C1=C/C=C/c1cccs1 | 60% | Active | 3 | 2.88% | Active | Active | 50.06% | 15 - 25% | 2 | 29.4% | 2 | 8.3 µM | 40% | 45% | 3.7% | 5.31% | 3.18% | 87.26% | 25.7% | 13.5 µM | Activity (UACC-903 [20]): 0.54%; Activity (UACC-903 [21]): Active; IC50 (WM 266-4): 9.2 µM; Activity (UACC-903 [22]): 24.1%; Activity (UACC-903 [23]): 0.18%; IC50 [24]: 14.8 µM; Activity (UACC-903 [25]): 9.68%; Activity (UACC-903 [26]): 44.28%; Activity (CHL-1 [27]): 5%; Activity (UACC-903 [28]): Active
